The source of these data is ChEMBL document CHEMBL3994579, “Synthesis and antibacterial activity of novel 3-O-descladinosylazithromycin derivatives” (2017).

In brackets after ≈: the same amount, converted by molar mass.

Common to all, as to format: functional
For assay [1], the system named is Streptococcus pyogenes. The assay is described as follows: Antibacterial activity against erythromycin-resistant Streptococcus pyogenes R1 clinical isolate by broth microdilution method. A general note: Dilution methods test growth across graded concentrations, often in twofold steps.
For assay [2], the system named is Streptococcus pneumoniae. The assay is described as follows: Antibacterial activity against erythromycin-resistant Streptococcus pneumoniae AB11 expressing ermB/mefA genes by broth microdilution method. A digest of the protocol: (§1)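 Broth microdilution per NCCL recommendation, read as minimal inhibitory concentration, run alongside azithromycin and clarithromycin references. Strains: S. pneumoniae B1 (erythromycin-resistant, ermB), A22072 (erythromycin-resistant, mefA), AB11 (erythromycin-resistant, erm and mef); S. aureus ATCC29213 ([…]); S. epidermidis clinical isolate (penicillin-resistant, not characterized).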

The test system of the next assay is Pseudomonas aeruginosa. The experiment in a line: Antibacterial activity against penicillin-susceptible Pseudomonas aeruginosa ATCC 27853 by broth microdilution method. A digest of the protocol: (§2)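 MICs were determined in vitro by broth microdilution following the NCCL-recommended method. Azithromycin and clarithromycin were run alongside as reference antibiotics on the same strain panel.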

Assay [3] concerns Staphylococcus epidermidis. The assay is described as follows: Antibacterial activity against penicillin-resistant Staphylococcus epidermidis clinical isolate by broth microdilution method. A digest of the protocol: as §1
In assay [4] the test system is Streptococcus pneumoniae. The experiment in a line: Antibacterial activity against erythromycin-resistant Streptococcus pneumoniae B1 expressing ermB gene by broth microdilution method. In outline:
as §1

Assay [5] deals with Staphylococcus aureus. The experiment in a line: Antibacterial activity against erythromycin-susceptible Staphylococcus aureus ATCC 25923 by broth microdilution method. In outline: as §2
The test system of assay [6] is Streptococcus pneumoniae. The assay is described as follows: Antibacterial activity against erythromycin-resistant Streptococcus pneumoniae A22072 expressing mefA gene by broth microdilution method. A digest of the protocol:
as §1

The next assay relates to Escherichia coli. The assay is described as follows: Antibacterial activity against penicillin-susceptible Escherichia coli ATCC 25922 by broth microdilution method. A digest of the protocol:
as §2

The subject of assay [7] is Streptococcus pyogenes. The experiment in a line: Antibacterial activity against erythromycin-susceptible Streptococcus pyogenes clinical isolate by broth microdilution method. In outline:
as §2

The test system of a further assay is Bacillus subtilis. The assay is described as follows: Antibacterial activity against erythromycin/penicillin-susceptible Bacillus subtilis ATCC 9372 by broth microdilution method. A digest of the protocol:
as §2

The test system of assay [8] is Staphylococcus aureus. The experiment in a line: Antibacterial activity against […] Staphylococcus aureus ATCC 29213 by broth microdilution method. In outline:
as §1

One may read the MIC as the smallest concentration in the dilution series that meets the test's criterion for growth inhibition. Read a high MIC as weaker potency. Turning to `CC[C@H]1OC(=O)[C@H](C)[C@@H](O)[C@H](C)[C@@H](O[C@@H]2O[C@H](C)C[C@H](N(C)C)[C@H]2OC(=O)Nc2cccc(OC)c2)[C@](C)(O)C[C@@H](C)CN(C)[C@H](C)[C@H]2OC(=O)O[C@@]21C`, the minimal inhibitory concentration (MIC) against Streptococcus pyogenes [1] was 128 µg/mL (≈ 167 µM); in the assay on Streptococcus pneumoniae [2], 32 µg/mL (≈ 41.8 µM); against Pseudomonas aeruginosa, 64 µg/mL (≈ 83.6 µM); in [3], 64 µg/mL (≈ 83.6 µM); in the assay with Streptococcus pneumoniae [4], 128 µg/mL (≈ 167 µM); against Staphylococcus aureus [5] it was 32 µg/mL (≈ 41.8 µM). Also, the MIC is 16 µg/mL (≈ 20.9 µM) against Streptococcus pneumoniae [6]; 64 µg/mL (≈ 83.6 µM) in the assay with Escherichia coli; 2 µg/mL (≈ 2.61 µM) with Streptococcus pyogenes [7]; 128 µg/mL (≈ 167 µM) in the assay with Bacillus subtilis; 128 µg/mL (≈ 167 µM) in the assay with Staphylococcus aureus [8].

`CC[C@H]1OC(=O)[C@H](C)[C@@H](OC(=O)N(C)c2ccccc2)[C@H](C)[C@@H](O[C@@H]2O[C@H](C)C[C@H](N(C)C)[C@H]2OC(C)=O)[C@](C)(O)C[C@@H](C)CN(C)[C@H](C)[C@H]2OC(=O)O[C@@]21C` showed an MIC in [3] of 128 µg/mL (≈ 162 µM).

For `CC[C@H]1OC(=O)[C@H](C)[C@@H](O)[C@H](C)[C@@H](O[C@@H]2O[C@H](C)C[C@H](N(C)C)[C@H]2OC(=O)Nc2ccccc2)[C@](C)(O)C[C@@H](C)CN(C)[C@H](C)[C@H]2OC(=O)O[C@@]21C`, the MIC against Streptococcus pyogenes [1] turned out to be 128 µg/mL (≈ 174 µM); with Streptococcus pneumoniae [2] it was 8 µg/mL (≈ 10.9 µM); with Pseudomonas aeruginosa, 32 µg/mL (≈ 43.5 µM); in assay [3] it was 32 µg/mL (≈ 43.5 µM); with Streptococcus pneumoniae [4], 128 µg/mL (≈ 174 µM); against Staphylococcus aureus [5], 32 µg/mL (≈ 43.5 µM). For the same molecule, the MIC in the assay on Streptococcus pneumoniae [6] stood at 8 µg/mL (≈ 10.9 µM); against Escherichia coli it was 64 µg/mL (≈ 87 µM); in the assay with Streptococcus pyogenes [7] it was 0.5 µg/mL (≈ 0.679 µM); in the assay on Bacillus subtilis, 32 µg/mL (≈ 43.5 µM); in the assay with Staphylococcus aureus [8], 128 µg/mL (≈ 174 µM).

Consider `CC[C@H]1OC(=O)[C@H](C)[C@@H](OC(=O)Nc2ccccc2F)[C@H](C)[C@@H](O[C@@H]2O[C@H](C)C[C@H](N(C)C)[C@H]2OC(C)=O)[C@](C)(O)C[C@@H](C)CN(C)[C@H](C)[C@H]2OC(=O)O[C@@]21C`, for which the minimal inhibitory concentration (MIC) is 128 µg/mL (≈ 161 µM) against Streptococcus pyogenes [1]; 32 µg/mL (≈ 40.2 µM) with Streptococcus pneumoniae [2]; 128 µg/mL (≈ 161 µM) against Pseudomonas aeruginosa; 64 µg/mL (≈ 80.4 µM) in assay [3]; 128 µg/mL (≈ 161 µM) against Streptococcus pneumoniae [4]; 32 µg/mL (≈ 40.2 µM) against Staphylococcus aureus [5]. For the same molecule, the MIC was 8 µg/mL (≈ 10.1 µM) against Streptococcus pneumoniae [6]; 64 µg/mL (≈ 80.4 µM) against Escherichia coli; 4 µg/mL (≈ 5.03 µM) with Streptococcus pyogenes [7]; 32 µg/mL (≈ 40.2 µM) against Bacillus subtilis; 64 µg/mL (≈ 80.4 µM) in the assay with Staphylococcus aureus [8].

Consider `CC[C@H]1OC(=O)[C@H](C)[C@@H](O)[C@H](C)[C@@H](O[C@@H]2O[C@H](C)C[C@H](N(C)C)[C@H]2OC(=O)Nc2cccc(F)c2)[C@](C)(O)C[C@@H](C)CN(C)[C@H](C)[C@H]2OC(=O)O[C@@]21C`, for which the MIC with Streptococcus pyogenes [1] amounted to 128 µg/mL (≈ 170 µM); against Streptococcus pneumoniae [2] it was 16 µg/mL (≈ 21.2 µM); in the assay on Pseudomonas aeruginosa it was 128 µg/mL (≈ 170 µM); in [3], 64 µg/mL (≈ 84.9 µM); in the assay on Streptococcus pneumoniae [4], 256 µg/mL (≈ 340 µM); with Staphylococcus aureus [5], 32 µg/mL (≈ 42.4 µM). Besides, the MIC against Streptococcus pneumoniae [6] came to 8 µg/mL (≈ 10.6 µM); in the assay on Escherichia coli, 128 µg/mL (≈ 170 µM); against Streptococcus pyogenes [7] it was 1 µg/mL (≈ 1.33 µM); in the assay on Bacillus subtilis it was 128 µg/mL (≈ 170 µM); against Staphylococcus aureus [8], 128 µg/mL (≈ 170 µM).

Regarding `CCCCCCNC(=O)O[C@@H]1[C@@H](C)N(C)C[C@H](C)C[C@@](C)(O)[C@H](O[C@@H]2O[C@H](C)C[C@H](N(C)C)[C@H]2O)[C@@H](C)[C@H](OC(=O)Nc2ccccc2)[C@@H](C)C(=O)O[C@H](CC)[C@@]1(C)O`, the MIC against Pseudomonas aeruginosa worked out at 64 µg/mL (≈ 76.5 µM); in the assay with Staphylococcus aureus [5], 16 µg/mL (≈ 19.1 µM); in the assay on Escherichia coli, 64 µg/mL (≈ 76.5 µM); in the assay on Streptococcus pyogenes [7], 1 µg/mL (≈ 1.19 µM); with Bacillus subtilis, 4 µg/mL (≈ 4.78 µM).

Take `CC[C@H]1OC(=O)[C@H](C)[C@@H](OC(=O)Nc2ccccc2)[C@H](C)[C@@H](O[C@@H]2O[C@H](C)C[C@H](N(C)C)[C@H]2OC(C)=O)[C@](C)(O)C[C@@H](C)CN(C)[C@H](C)[C@H]2OC(=O)O[C@@]21C`: the minimum inhibitory concentration (MIC) in the assay on Streptococcus pyogenes [1] was found to be 128 µg/mL (≈ 165 µM); against Streptococcus pneumoniae [2] it was 64 µg/mL (≈ 82.3 µM); in the assay with Pseudomonas aeruginosa it was 64 µg/mL (≈ 82.3 µM); in assay [3], 16 µg/mL (≈ 20.6 µM); in the assay on Streptococcus pneumoniae [4], 128 µg/mL (≈ 165 µM); against Staphylococcus aureus [5] it was 32 µg/mL (≈ 41.1 µM). Besides, the MIC stood at 4 µg/mL (≈ 5.14 µM) against Streptococcus pneumoniae [6]; 32 µg/mL (≈ 41.1 µM) with Escherichia coli; 0.25 µg/mL (≈ 0.321 µM) against Streptococcus pyogenes [7]; 32 µg/mL (≈ 41.1 µM) against Bacillus subtilis; 128 µg/mL (≈ 165 µM) in the assay with Staphylococcus aureus [8].
